An excerpt weighted towards active compounds, which were near 2.6% of everything screened.
HTRA1 inhibitor = HTRA1 serine protease inhibitors, primary screen, biochemical, fluorescence polarization, HTS | recombinant HTRA1, FP-rhodamine activity-based probe | inhibition, % at 5.96 µM | 340,000 compounds, 0.5% hits | AID 504803, 2011; in the data active = inhibition above about 36%;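 note: 0% = enzyme with DMSO and 100% = wells lacking enzyme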
TCR CD3 inh = inhibitors of human TCR-CD3 interaction, primary screen, biochemical, fluorescence, TAMRA-labeled TCR probe; T-cell receptor (TCR); inhibition, % at 9.4 µM; 360,000 compounds, 0.37% hits; AID 651800, 2012; in the data active = inhibition above about 19%;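 note: recombinant mutant TCR 2C K166C tagged with TAMRA read by polarization; 0% = receptor in buffer alone and 100% = receptor with positive control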
PRMT1 inh = PRMT1 methyltransferase inhibitors, primary screen, biochemical, fluorescence polarization; Protein arginine N-methyltransferase 1 (Homo sapiens), Q99873; recombinant PRMT1, activity-based probe fluorescence polarization; inhibition, % at 2.79 µM; 370,000 compounds, 1.3% hits; AID 652257, 2013;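 active = inhibition above about 21% made by adding two undisclosed values, limit read from the data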
mABHD4 FP = ABHD4 inhibitors, primary screen, biochemical, fluorescence polarization, mouse; (Lyso)-N-acylphosphatidylethanolamine lipase (Mus musculus), Q8VD66; purified mABHD4, FP-Rh probe fluorescence polarization; inhibition, % at 8.92 µM; 370,000 compounds, 0.54% hits;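 active = inhibition exceeding the mean over every tested compound plus 3 SD, cut at about 30% in these data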;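 note: 0% = plate median of compound wells and 100% = S159A mutant with DMSO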
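Test system: mouse ABHD4 enzyme, wild type. Reagent: FP-Rh fluorescent activity-based probe, added after compound pre-incubation. Timing: pre-incubation 45 min, probe exposure 60 min, at 25 °C. Technique: FP readout, ex 525 nm / em 598 nm. Benchmarks: high control S159A mutant with DMSO, low control median of compound wells.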
SIAE primary = human SIAE inhibitors, primary screen, biochemical, fluorescence polarization, FP-Rh probe, 1536-well HTS. Sialate O-acetylesterase (Homo sapiens), Q9HAT2. SIAE FP-Rh probe binding. inhibition, % at 9.66 µM. 370,000 compounds, 0.69% hits. AID 1053197, 2014;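 active = inhibition above a cutoff: mean of compounds within the control limits plus 3 SD of those, cut at about 17% in these data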;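 note: 0% = plate median of compound wells and 100% = probe without SIAE protein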
Target sequence (Q9HAT2 whole entry, looked up): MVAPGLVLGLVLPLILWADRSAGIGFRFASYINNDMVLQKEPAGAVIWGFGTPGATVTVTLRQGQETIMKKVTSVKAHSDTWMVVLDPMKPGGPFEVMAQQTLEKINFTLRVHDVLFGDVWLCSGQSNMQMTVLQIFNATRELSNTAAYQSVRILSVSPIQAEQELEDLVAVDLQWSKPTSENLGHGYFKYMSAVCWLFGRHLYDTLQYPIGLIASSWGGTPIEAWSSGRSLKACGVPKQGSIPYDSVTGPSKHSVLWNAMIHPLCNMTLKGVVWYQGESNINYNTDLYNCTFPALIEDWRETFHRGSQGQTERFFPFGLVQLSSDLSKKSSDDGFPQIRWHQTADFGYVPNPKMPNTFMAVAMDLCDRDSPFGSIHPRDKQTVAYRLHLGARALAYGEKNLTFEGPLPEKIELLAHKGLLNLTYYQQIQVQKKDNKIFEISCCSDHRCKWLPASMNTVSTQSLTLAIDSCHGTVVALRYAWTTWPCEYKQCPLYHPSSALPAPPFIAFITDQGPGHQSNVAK
SIAE inh conf = human SIAE inhibitors, retest, confirmation, biochemical, fluorescence polarization, FP-Rh probe, triplicate; inhibition, % at 9.66 µM; shares compounds with SIAE primary; 2,300 compounds, 13% hits; SIAE FP-Rh activity-based probe;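 active = mean inhibition of the replicates above the hit cutoff set in the primary screen, cut at about 17% in these data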;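 note: 0% = SIAE with DMSO and probe and 100% = probe without SIAE; inhibitors lower polarization as more probe stays unbound to SIAE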
* hit, by the source's call; / = no result given.

SMILES | HTRA1 inhibitor | TCR CD3 inh | PRMT1 inh | mABHD4 FP | SIAE primary | SIAE inh conf
CCCCOCCCNc1ncnc2c1[nH]c1ccccc12 | -3 | -6 | -4 | 2 | 18* | 4
COc1ccccc1N(CC(=O)NC(C)(C)C)C(=O)CCC(=O)Nc1nccs1 | 7 | 11 | 0 | -1 | -2 | /
O=C(O)CSc1nc2ccccc2[nH]1 | 5 | 1 | -2 | -2 | 1 | /
O=C(CSc1nnc(-c2ccc(F)cc2)o1)N1CCCC1 | 1 | 2 | -1 | 4 | 21* | -4
O=C(C[C@H]1C[C@H](C(=O)N2CCCCC2)[C@@]2(CCc3ccccc3)c3[nH]c4cc(-c5ccco5)ccc4c3CCN2C1=O)NCc1cccc(C(F)(F)F)c1 | -6 | -8 | 12 | -11 | -16 | /
CC(=O)C1=C(C)NC(=S)NC1c1ccccc1 (stereo unspecified) | / | 1 | 2 | 3 | 4 | /
CN(Cc1cnn(-c2ccc(F)cc2)c1)C(=O)[C@H]1O[C@@H](n2cnc3c(N)ncnc32)[C@H](O)[C@@H]1O | / | -2 | 1 | -1 | 41* | 45*
Cc1cc(C)nc(/N=c2/ssnc2Cl)c1 | 9 | 4 | 7 | 3 | -1 | /
COC(=O)c1ccc(OC(=O)CCN2c3ccccc3Sc3ccccc32)cc1 | 10 | -5 | 1 | -1 | 6 | /
Cn1cccc1Cc1nnc(SCC(=O)Nc2ccc3c(c2)OCCO3)n1-c1ccc(F)cc1 | -5 | -2 | 8 | 4 | 20* | -5
CC1CCC(C(C)C)C(OC(=O)COC(=O)c2cc(O)ccc2N)C1 (stereo unspecified) | 18 | 5 | 10 | 26 | 20* | 9
COc1cc(/C=N/N=C2/NC(=O)C(c3ccccc3)S2)ccc1O (stereo unspecified) | 6 | 9 | -1 | 21 | 19* | 9
O=C(NCCc1c[nH]c2ccccc12)C(=O)c1c[nH]c2ccccc12 | -19 | 6 | 3 | -8 | 27* | -5
CC1CCCCC1NC(=O)CNC(=O)c1cccs1 (stereo unspecified) | 12 | -5 | 4 | 1 | 2 | /
O=C(O)C1=C[C@@H](c2csc3ccccc23)C[C@@H](OCc2ccc(CO)cc2)O1 | -1 | 5 | 2 | 4 | 22* | -1
Cc1ccc(O)c(/C=N/NC(=O)Cc2ccc(Cl)cc2)c1 | 8 | 8 | -1 | 2 | 1 | /
COc1ccc(NC(=O)CCC(=O)OC(C(=O)c2ccccc2)c2ccccc2)cc1 (stereo unspecified) | -8 | 1 | 3 | 7 | 3 | /
CCc1ccc(CNC(=O)c2ccc(NC(=O)C3=CSCCO3)cc2)cc1 | -28 | 1 | -2 | -6 | 4 | /
N#CCc1cnc2ccccc2n1 | 28 | 2 | 17 | 8 | 18* | -2
CN(C)C(=O)N1CCN(C(=O)[C@H](CCc2ccccc2)NC(=O)[C@H]2O[C@@H](n3cnc4c(N)ncnc43)[C@H](O)[C@@H]2O)CC1 | / | 4 | -2 | 3 | 36* | 43*
C[C@H](O)[C@@H]1CN2CCc3c([nH]c4ccccc34)[C@@H]2C[C@@H]1N(C)C(=O)Nc1cccc2ccccc12 | / | -7 | 10 | 20 | 22* | -6
CCOC(=O)N1CCN(C(=O)c2oc3ccc(S(=O)(=O)N4CCCCC4)cc3c2C)CC1 | 4 | 4 | -3 | -2 | 1 | /
O=C(Nc1ccc(F)cc1)Nc1cc(S(=O)(=O)N2CCOCC2)ccc1N1CCCC1 | -1 | 0 | 3 | 2 | 20* | 17*
CCCCC(CC)c1nnc(NC(=O)c2cccs2)s1 (stereo unspecified) | -3 | -2 | 5 | -5 | -2 | /
c1ccc2c(c1)-c1nc3ccccc3cc1C2N1CCOCC1 (stereo unspecified) | -5 | -1 | -4 | 2 | 3 | /
SMILES | HTRA1 inhibitor | TCR CD3 inh | PRMT1 inh | mABHD4 FP | SIAE primary | SIAE inh conf
O=S(=O)(c1ccccc1Cl)N1CCC(O)(c2cccnc2)CC1 | 0 | 6 | -1 | -4 | 20* | 2
Oc1ccccc1C=NNC(=S)NN=Cc1ccccc1O | 32 | 18 | 3 | 28 | 42* | 52*
CN(c1cccnc1)c1ccc(NC(=O)CCc2c[nH]c3ccccc23)cc1Br | / | -6 | 11 | 23 | 32* | 45*
Cc1cccc(C(=O)NCC(c2ccco2)N2CCc3ccccc32)c1 (stereo unspecified) | -9 | 2 | 1 | 8 | 22* | 9
OC1(C#Cc2c(-c3ccsc3)sc3ccccc23)CCCCC1 | / | 6 | -2 | -36 | -44 | /
O=C(OCC(=O)c1c[nH]c2ccccc12)c1cccc([N+](=O)[O-])c1 | -23 | -5 | 1 | -11 | 21* | -2
CCOC(=O)C1CN(S(C)(=O)=O)c2cc(CC(=O)OC)ccc2O1 (stereo unspecified) | 0 | 5 | -1 | 4 | 29* | 5
CC(C)N(Cc1ccccc1)C(=O)COC(=O)c1cc[n+]([O-])cc1 | -1 | 4 | -4 | 1 | 1 | /
COc1cc(-c2c(C#N)c(N)nc3c2c(C)nn3-c2ccc(C)c(C)c2)cc(OC)c1OC | -35 | 7 | 1 | -21 | -18 | /
O=C1c2ccccc2C2=Nc3ccccc3SC(c3cccc(F)c3)C12 (stereo unspecified) | 5 | -2 | 3 | 18 | 18* | -10
CN(C)c1cccc(CNC(=O)c2csc([C@@H]3O[C@H](CO)[C@H](O)[C@H](O)[C@H]3O)n2)c1 | / | 1 | -4 | 3 | 20* | 6
CCCn1c(N)c(N(CCOC)C(=O)c2c(CC)noc2C)c(=O)[nH]c1=O | 1 | 7 | 3 | 11 | -2 | /
O=C(COC(=O)/C=C/c1ccccc1)NNC(=O)c1ccccc1F | 0 | -2 | 0 | -5 | 1 | /
CC(C)(C)c1ccc(C(=O)NCC(=O)N2CCCCCC2)cc1 | -6 | 1 | 0 | 5 | 21* | -2
CN(C)c1ccc(NC(=O)c2cn(-c3ccccc3)nc2-c2cccs2)cc1 | 7 | 2 | 3 | 10 | 25* | 19*
CCn1c2ccccc2c2cc(NC(=O)COC(=O)c3ccc(O)cc3)ccc21 | -6 | 6 | -2 | -5 | 17* | -10
COc1ccccc1Nc1nnc(SCC(=O)NC2CC2)s1 | 8 | 1 | 2 | 5 | 17* | 2
C#CCOCCOCCOCCNc1nc(N2CCN(C(=O)C([C@@H](C)CC)n3cc(C(N)COC(=O)C(F)(F)F)nn3)CC2)nc(N2CCN(C(=O)[C@H](CCC(=O)O)n3cc(C(N)CC(C)C)nn3)CC2)n1 (stereo partly specified) | / | 2 | -1 | 0 | -2 | /
COC(=O)c1cc2c(c3c4cc(C)ccc4n(S(=O)(=O)c4cccc(C)c4)c13)C(=O)N(C)C2 | / | 1 | -4 | -6 | -1 | /
CCCCCNC(=O)C(c1ccc(C#N)cc1)n1c(=O)c(-c2ccco2)nc2ccccc21 (stereo unspecified) | / | -9 | 15 | -11 | -4 | /

From PubChem BioAssay
